Activity calls are given as the source filed them. The calls are words filed in the database; no cut-off is given here.
Experiments:
[1] = Partition coefficient, log D at pH 7.4; conditions: octanol/water
[2] = target: RNA-directed RNA polymerase (Hepacivirus hominis, UniProt O39930); assay: Inhibition of HCV BK NS5B deltaC55 RNA dependent RNA polymerase; design: species or system Hepatitis C virus (isolate BK)
Method in brief: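 Purified NS5B ΔC55 enzyme from HCV genotype BK strain, assayed with heterogeneous template RNA; IC50 determined with a modified literature protocol.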

[3] = test system: Hepatitis C virus; assay: Inhibition of HCV RNA replication in Huh7 cells in presence of 10% fetal calf serum; assay type: functional, organism-based, Hepacivirus hominis; conditions: Huh-7
[4] = test system: Hepatitis C virus; assay: Inhibition of HCV RNA replication in Huh7 cells up to 100 uM; assay type: functional, organism-based; conditions: Hepacivirus hominis; Huh-7

Chain of RNA-directed RNA polymerase (O39930 whole entry): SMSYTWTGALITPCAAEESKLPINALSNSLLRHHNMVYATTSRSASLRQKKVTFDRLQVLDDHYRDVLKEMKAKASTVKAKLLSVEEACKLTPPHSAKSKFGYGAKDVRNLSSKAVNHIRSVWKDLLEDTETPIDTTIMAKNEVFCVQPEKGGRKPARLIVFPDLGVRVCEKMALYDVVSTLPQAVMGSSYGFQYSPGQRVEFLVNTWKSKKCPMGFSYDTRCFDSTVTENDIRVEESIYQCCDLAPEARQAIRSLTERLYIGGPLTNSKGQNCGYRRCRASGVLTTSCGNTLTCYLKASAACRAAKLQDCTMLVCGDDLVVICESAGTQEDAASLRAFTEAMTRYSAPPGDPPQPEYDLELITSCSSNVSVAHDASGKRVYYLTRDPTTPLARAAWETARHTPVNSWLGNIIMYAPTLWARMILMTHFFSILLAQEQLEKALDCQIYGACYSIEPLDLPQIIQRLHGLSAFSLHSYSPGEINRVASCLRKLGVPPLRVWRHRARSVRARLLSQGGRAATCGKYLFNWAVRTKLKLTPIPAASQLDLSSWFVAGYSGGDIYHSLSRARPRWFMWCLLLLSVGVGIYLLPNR

logD [1]	IC50 [2] [µM]	EC50 [3] [µM]	Compound	Activity [4]
1.1	0.32	9.8	CN(C)C(=O)Cn1c(-c2ccccc2)c(C2CCCCC2)c2ccc(C(=O)O)nc21	–
–	11.2	> 50	COc1ccc(-c2nc3cc(C(=O)O)ccc3n2C2CCCCC2)cc1	–
0.8	2.2	> 50	CN(C)C(=O)Cn1c(-c2ccccc2)c(C2CCCCC2)c2ncc(C(=O)O)cc21	–
–	77.3	–	COc1ccc(-c2nc(/C=C/C(=O)O)cn2C2CCCCC2)cc1	inactive
–	0.094	–	O=C(O)c1ccc2c(C3CCCCC3)c(-c3ccccc3)cn2c1	inactive
2.5	1.9	48.2	O=C(O)c1c[nH]c2c(C3CCCCC3)c(-c3ccccc3)nc-2c1	–
–	0.058	2.9	CN(C)C(=O)Cn1c(-c2ccccc2)c(C2CCCCC2)c2sc(C(=O)O)cc21	–
–	17.2	–	O=C(O)c1cc2nc(-c3ccccc3)n(C3CCCCC3)c2s1	inactive
–	–	0.8	O=C(O)c1ccc2c(C3CCCCC3)c(-c3ccccc3)n(CC(=O)N3CCOCC3)c2c1	–
–	13.8	–	O=C(O)c1cc2c(nc(-c3ccccc3)n2C2CCCCC2)s1	inactive
–	0.23	9.5	CN(C)C(=O)Cn1c(-c2ccccc2)c(C2CCCCC2)c2cc(C(=O)O)sc21	–
–	–	6.7	O=C(O)c1ccc2c(C3CCCCC3)c(-c3ccccc3)[nH]c2c1	–
3.3	0.15	16.8	O=C(O)c1ccc2c(C3CCCCC3)c(-c3ccccc3)[nH]c2n1	–
–	6.5	> 50	O=C(O)c1ccc2c(c1)nc(-c1ccccc1)n2C1CCCCC1	–
3.4	0.066	11.2	O=C(O)c1cc2[nH]c(-c3ccccc3)c(C3CCCCC3)c2s1	–
–	4.8	–	O=C(O)c1ccc2nc(-c3ccccc3)c(C3CCCCC3)cc2c1	inactive
–	0.12	19.5	O=C(O)c1cc2c(C3CCCCC3)c(-c3ccccc3)[nH]c2s1	–

Compound	logD [1]	IC50 [2] [µM]	EC50 [3] [µM]	Activity [4]
O=C(O)c1cc2nc(-c3ccccc3)n(C3CCCCC3)c2[nH]1	–	> 50	–	inactive
O=C(O)c1ccc2cc(C3CCCCC3)c(-c3ccccc3)nc2c1	–	> 50	–	inactive

Source: ChEMBL document CHEMBL1146030, “Identification of thieno[3,2-b]pyrroles as allosteric inhibitors of hepatitis C virus NS5B polymerase” (Bioorg Med Chem Lett, 2006)
